Activity calls are given as the source filed them. The rule behind the calls is not given here.
Tests used:
Escherichia coli [1] = assay: Antibacterial activity against Escherichia coli O157:H7 CICC 21530 assessed as bacterial growth inhibition incubated for 18 to 24 hrs by microtiter broth dilution method; format: functional; conditions: time 18-24 hrs
In short: (§1)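 Log-phase bacteria grown at 37 °C in MHB, diluted to 10^5 CFU/mL, mixed 1:1 with serial peptide dilutions (peptide diluted in 0.01% acetic acid, 0.2% BSA); 37 °C for 18-24 h. MIC read by OD492 as lowest concentration giving no growth; mean of 3-5 independent experiments.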

Escherichia coli [2] = assay: Antibacterial activity against Escherichia coli ATCC 25922 assessed as bacterial growth inhibition incubated for 18 to 24 hrs by microtiter broth dilution method; format: functional; conditions: time 18-24 hrs
In short: (§2)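 Log-phase cells (grown overnight at 37 °C, subcultured in MHB) diluted to 10^5 CFU/mL in MHB and mixed 1:1 with serial peptide dilutions prepared in 0.01% acetic acid/0.2% BSA. Incubated 37 °C for 18-24 h. MIC is the lowest concentration giving no growth by OD492. Reported as the average of 3-5 independent experiments.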

Salmonella paratyphi = assay: Antibacterial activity against Salmonella paratyphi A CICC 20501 assessed as bacterial growth inhibition incubated for 18 to 24 hrs by microtiter broth dilution method; format: functional, Salmonella enterica subsp. enterica serovar Paratyphi A; conditions: Salmonella enterica, time 18-24 hrs; in short: as §1
[3] = system: Salmonella enterica subsp. enterica serovar Paratyphi B; assay: Antibacterial activity against Salmonella paratyphi B CICC 21495 assessed as bacterial growth inhibition incubated for 18 to 24 hrs by microtiter broth dilution method; format: functional; conditions: time 18-24 hrs; in short: as §1
Shigella flexneri = assay: Antibacterial activity against Shigella flexneri CMCC 51571 assessed as bacterial growth inhibition incubated for 18 to 24 hrs by microtiter broth dilution method; format: functional; conditions: time 18-24 hrs; in short: as §2
Salmonella typhimurium = assay: Antibacterial activity against Salmonella typhimurium CMCC 51005 assessed as bacterial growth inhibition incubated for 18 to 24 hrs by microtiter broth dilution method; format: functional, Salmonella enterica subsp. enterica serovar Typhimurium; conditions: Salmonella enterica, time 18-24 hrs; in short: as §2
Vibrio parahaemolyticus = assay: Antibacterial activity against Vibrio parahaemolyticus CICC 21617 assessed as bacterial growth inhibition incubated for 18 to 24 hrs by broth dilution method; format: functional; conditions: time 18-24 hrs; in short: as §2
Staphylococcus aureus [4] = assay: Antibacterial activity against Staphylococcus aureus ATCC 29213 assessed as bacterial growth inhibition incubated for 18 to 24 hrs by microtiter broth dilution method; format: functional; conditions: time 18-24 hrs; in short: as §2
Staphylococcus aureus [5] = assay: Antibacterial activity against Staphylococcus aureus GIM 1.160 assessed as bacterial growth inhibition incubated for 18 to 24 hrs by microtiter broth dilution method; format: functional; conditions: time 18-24 hrs; in short: as §2
Listeria monocytogenes = assay: Antibacterial activity against Listeria monocytogenes CICC 21633 assessed as bacterial growth inhibition incubated for 18 to 24 hrs by microtiter broth dilution method; format: functional; conditions: time 18-24 hrs; in short: as §2
Micrococcus luteus = assay: Antibacterial activity against Micrococcus luteus CMCC 28001 assessed as bacterial growth inhibition incubated for 18 to 24 hrs by microtiter broth dilution method; format: functional; conditions: time 18-24 hrs; in short: as §2
Bacillus pumilus = assay: Antibacterial activity against Bacillus pumilus CMCC 63202 assessed as bacterial growth inhibition incubated for 18 to 24 hrs by microtiter broth dilution method; format: functional; conditions: time 18-24 hrs; in short: as §2
RAW264.7 [6] = assay: Cytotoxicity against mouse RAW264.7 cells assessed as increase in cell viability at 64 uM incubated for 24 hrs by MTT assay relative to control; format: cell-based; conditions: raw264.7, 24 h
In short: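 RAW264.7 macrophages were grown in DMEM with 10% FBS, 2 mM glutamine and penicillin/streptomycin at 37 °C in 5% CO2. Cells seeded at 1.0-2.0 × 10^4 per well and treated with peptide (final 0.25-64 µM) for 24 h at 37 °C. MTT at 0.5 mg/mL added for 4 h, formazan dissolved in DMSO, read at 570 nm.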

Escherichia coli [7] = assay: Antibacterial activity against Escherichia coli O157:H7 CICC 21530 assessed as bacterial growth inhibition incubated for 18 to 24 hrs in presence of 150 mM NaCl by microtiter broth dilution method (reference value: 0.85 to > 71.5 uM); format: functional; conditions: time 18-24 hrs
Escherichia coli [8] = assay: Antibacterial activity against Escherichia coli O157:H7 CICC 21530 assessed as bacterial growth inhibition incubated for 18 to 24 hrs in presence of 6 mM NH4Cl by microtiter broth dilution method (reference value: 0.85 to > 71.5 uM); format: functional; conditions: time 18-24 hrs
Escherichia coli [9] = assay: Antibacterial activity against Escherichia coli O157:H7 CICC 21530 assessed as bacterial growth inhibition incubated for 18 to 24 hrs in presence of 1 mM MgCl2 by microtiter broth dilution method (reference value: 0.85 to > 71.5 uM); format: functional; conditions: time 18-24 hrs
RAW264.7 [10] = assay: Antiinflammatory activity against mouse RAW264.7 cells assessed as inhibition of LPS-induced TNF-alpha production at 0.5 to 64 uM measured after 24 hrs by […] ELISA; format: functional, cell-based; conditions: dose 0.5-64 µM
In short: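 RAW264.7 cells plated at 1-2 × 10^5 cells/mL and stimulated with 500 ng/mL LPS with or without peptide (0.5-64 µM) for 24 h at 37 °C. Controls were untreated cells and LPS alone. TNF-α in the supernatant measured by ELISA. NO measured by Griess reagent (1% sulfanilamide, 0.1% naphthylethylenediamine, 5% phosphoric acid).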

HepG2 [11] = assay: Cytotoxicity against human HepG2 cells assessed as reduction in cell viability incubated for 24 hrs by MTT assay; format: functional, cell-based
In short: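 HepG2 survival measured by MTT assay over a peptide range of 0.25-64 µM.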

HepG2 [12] = assay: Induction of cell cycle arrest in human HepG2 cells assessed as accumulation at Go/G1 phase at 32 uM incubated for 24 hrs by annexin-V/FITC staining-based FACS flow cytometry analysis (reference value: 54.61 %); format: functional
HepG2 [13] = assay: Induction of cell cycle arrest in human HepG2 cells assessed as accumulation at sub-G1 phase at 64 uM incubated for 24 hrs by annexin-V/FITC staining-based FACS flow cytometry analysis (reference value: 0.07%); format: functional
Staphylococcus aureus [14] = assay: Antibacterial activity against Staphylococcus aureus ATCC 29213 assessed as bacterial growth inhibition incubated for 18 to 24 hrs in presence of 4.5 mM KCl by microtiter broth dilution method (reference value: 0.43 to > 71.5 uM); format: functional; conditions: time 18-24 hrs
Staphylococcus aureus [15] = assay: Antibacterial activity against Staphylococcus aureus ATCC 29213 assessed as bacterial growth inhibition incubated for 18 to 24 hrs in presence of 1 mM MgCl2 by microtiter broth dilution method (reference value: 0.43 to > 71.5 uM); format: functional; conditions: time 18-24 hrs
Escherichia coli [16] = assay: Bactericidal activity against Escherichia coli O157:H7 CICC 21530 assessed as bacterial killing at 1 times MIC by time kill assay; format: functional, organism-based; conditions: time 1085.0 min, TDE = time-dependent effect
Erythrocyte = assay: Hemolytic activity against human red blood cells assessed as hemoglobin release at 64 uM measured after 1 hr by microplate reader analysis; format: ADME, cell-based
In short: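 Fresh heparinized human RBCs washed three times in 10 mM PBS pH 7.4 and resuspended to about 1% (v/v) (5.4 × 10^8 cells/mL). Mixed 1:1 with peptide in PBS for 1 h at 37 °C, then centrifuged. Supernatant hemoglobin read at A540. PBS set as 0% and 0.1% Triton X-100 as 100% hemolysis. MHC is the concentration causing 10% hemolysis.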

Cell membrane = assay: Induction of outer membrane permeabilization in Escherichia coli O157:H7 CICC 21530 assessed as increase in fluorescence intensity by NPN-dye based fluorescence assay; format: subcellular; conditions: dose 0.625-7.5 µM

Substance | MIC (Escherichia coli [1]) | MIC (Escherichia coli [2]) | MIC (Salmonella paratyphi) | MIC [3] | MIC (Shigella flexneri) | MIC (Salmonella typhimurium) | MIC (Vibrio parahaemolyticus) | MIC (Staphylococcus aureus [4]) | MIC (Staphylococcus aureus [5]) | MIC (Listeria monocytogenes) | MIC (Micrococcus luteus) | MIC (Bacillus pumilus) | Activity (RAW264.7 [6]) | MIC (Escherichia coli [7]) | MIC (Escherichia coli [8]) | MIC (Escherichia coli [9]) | Activity (RAW264.7 [10]) | Activity (HepG2 [11]) | Activity (HepG2 [12]) | Activity (HepG2 [13]) | further results
H-WGEAFSAGVHRLANGGNG-NH2 | > 71.2 µM | > 71.2 µM | > 71.2 µM | > 71.2 µM | > 71.2 µM | > 71.2 µM | > 71.2 µM | > 71.2 µM | > 71.2 µM | > 71.2 µM | > 71.2 µM | > 71.2 µM | 73.62% | > 71.2 µM | > 71.2 µM | > 71.2 µM | Active | Dose-dependent effect | 52.45% | 2.26% | MIC (Staphylococcus aureus [14]): > 71.2 µM; MIC (Staphylococcus aureus [15]): > 71.2 µM; Activity (Escherichia coli [16]): Tde; Activity (Erythrocyte): Non-Toxic
H-WLRAFRRLVRRLARGLRR-NH2 | 0.85 µM | 1.7 µM | 0.43 µM | 0.85 µM | 0.43 µM | 6.81 µM | 1.7 µM | 0.43 µM | 0.43 µM | 0.21 µM | 0.43 µM | 0.85 µM | 40.73% | 3.4 µM | 0.85 µM | 0.85 µM | Active | Dose-dependent effect | 21.35% | 77.66% | Activity (Cell membrane): Dose-dependent effect; IC50 (HepG2 [11]; HepG2, 24 h): 32 µM; MIC (Staphylococcus aureus [14]): 0.21 µM; MIC (Staphylococcus aureus [15]): 0.21 µM; Activity (Escherichia coli [16]): Tde; Activity (Erythrocyte): Non-Toxic

Source: ChEMBL document CHEMBL4765236, “Insights into the Antimicrobial Activity and Cytotoxicity of Engineered α-Helical Peptide Amphiphiles” (J Med Chem, 2016)
